The species named for assay [1] is Rattus norvegicus. As to the kind of experiment: Potency of glycogenolytic activity was reported by four point assay. In kind it is functional.
The species entered for assay [2] is Rattus norvegicus. Description: Compound was evaluated for its glycogenolytic activity in normal male rats and the plasma glucose level was determined at 2 ug/100 g of body weight. Type of assay: functional, organism-based. The gist of the method:
(§1)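 Groups of five, anesthetized with sodium pentobarbital (6–7 mg/100 g), given peptide in saline s.c. (0.5 mL) 30 min later. Jugular blood was drawn at 15 min into EDTA, and plasma glucose was measured by glucose oxidase. Mean ± SD, n = 5.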

The species entered for assay [3] is Rattus norvegicus. Description: (§2) Compound was evaluated for its glycogenolytic activity in normal male rats and the plasma glucose level was determined at 1 ug/100 g of body weight. In kind it is functional, organism-based. In a few lines:
as §1

For assay [4], the species on record is Rattus norvegicus. Description: Compound was evaluated for its glycogenolytic activity in normal male rats and the plasma glucose level was determined at 12 ug/100 g of body weight. Type of assay: functional, organism-based. In a few lines:
(§3)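 Male Charles River CD rats (175–350 g), fed and kept at 24 ± 2 °C under a 0500–1900 h light cycle for at least 1 week. Groups of five, anesthetized with sodium pentobarbital (6–7 mg/100 g), given peptide in saline s.c. (0.5 mL) 30 min later. Jugular blood was drawn at 15 min into EDTA, and plasma glucose was measured by glucose oxidase. Mean ± SD, n = 5.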

Assay [5] is filed under the species Rattus norvegicus. As to the kind of experiment: Compound was evaluated for its glycogenolytic activity in normal male rats and the plasma glucose level was determined at 6 ug/100 g of body weight. Type of assay: functional, organism-based. In a few lines:
as §3

The species entered for assay [6] is Rattus norvegicus. As to the kind of experiment: Compound was evaluated for its glycogenolytic activity in normal male rats and the plasma glucose level was determined at 0.5 ug/100 g of body weight. Type of assay: functional, organism-based.
The species named for assay [7] is Rattus norvegicus. The description is as §2. Type of assay: functional, organism-based. The gist of the method:
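Male Charles River CD rats (175–350 g), fed, anesthetized with sodium pentobarbital (6–7 mg/100 g), dosed subcutaneously 30 min later with peptide in saline (0.5 mL, gelatin-coated syringes), groups of five. Jugular blood drawn exactly 15 min post-injection into EDTA, and plasma glucose measured by glucose oxidase. Values are mean ± SD, n = 5.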
The source holds these as a separate data set.

For assay [8], the species on record is Rattus norvegicus. As to the kind of experiment: potency of glycogenolytic activity was reported by four point assay. Type of assay: functional, organism-based.
For assay [9], the species on record is Rattus norvegicus. Description: Compound was evaluated for its glycogenolytic activity in normal male rats and the plasma glucose level was determined at 4 ug/100 g of body weight. In kind it is functional, organism-based. In a few lines: as §3

Peptide text beside a SMILES is read from it.

In the assay listed under Rattus norvegicus [1], `CSCC[C@H](NC(=O)[C@H](CC(C)C)NC(=O)[C@H](Cc1c[nH]c2ccccc12)NC(=O)[C@H](CCC(N)=O)NC(=O)[C@@H](NC(=O)[C@H](Cc1ccccc1)NC(=O)[C@H](CC(=O)O)NC(=O)[C@H](CCC(N)=O)NC(=O)[C@H](C)NC(=O)[C@H](CCCN=C(N)N)NC(=O)[C@H](CCCN=C(N)N)NC(=O)[C@H](CO)NC(=O)[C@H](CC(=O)O)NC(=O)[C@H](CC(C)C)NC(=O)[C@H](Cc1ccc(O)cc1)NC(=O)[C@H](CCCN=C(N)N)NC(=O)[C@H](CO)NC(=O)[C@H](Cc1ccc(O)cc1)NC(=O)[C@H](CC(=O)O)NC(=O)[C@H](CO)NC(=O)[C@@H](NC(=O)[C@H](Cc1ccccc1)NC(=O)[C@@H](NC(=O)CNC(=O)[C@H](CCC(N)=O)NC(=O)[C@H](CO)NC(=O)[C@@H](N)Cc1ccccc1)[C@@H](C)O)[C@@H](C)O)C(C)C)C(=O)N[C@@H](CC(N)=O)C(=O)N[C@H](C(=O)O)[C@@H](C)O` (H-FSQGTFTSDYSRYLDSRRAQDFVQWLMNT-OH) gave a Potency of 31%. Moreover, the Plasma glucose in the assay filed under Rattus norvegicus [2] amounted to 183 mg 100ml-1; in the assay listed under Rattus norvegicus [3], 161 mg 100ml-1.
As for `CSCC[C@H](NC(=O)[C@H](CC(C)C)NC(=O)[C@H](Cc1c[nH]c2ccccc12)NC(=O)[C@H](CCC(N)=O)NC(=O)[C@@H](NC(=O)[C@H](Cc1ccccc1)NC(=O)[C@H](CC(=O)O)NC(=O)[C@H](CCC(N)=O)NC(=O)[C@H](C)NC(=O)[C@H](CCCN=C(N)N)NC(=O)[C@H](CCCN=C(N)N)NC(=O)[C@H](CO)NC(=O)[C@H](CC(=O)O)NC(=O)[C@H](CC(C)C)NC(=O)[C@H](Cc1ccc(O)cc1)NC(=O)[C@H](CCCN=C(N)N)NC(=O)[C@H](CO)NC(=O)[C@H](Cc1ccc(O)cc1)NC(=O)[C@H](CC(=O)O)NC(=O)[C@H](CO)NC(=O)[C@@H](NC(=O)[C@H](Cc1ccccc1)NC(=O)[C@@H](NC(=O)CNC(=O)[C@H](CCC(N)=O)NC(=O)[C@@H](N)CO)[C@@H](C)O)[C@@H](C)O)C(C)C)C(=O)N[C@@H](CC(N)=O)C(=O)N[C@H](C(=O)O)[C@@H](C)O` (H-SQGTFTSDYSRYLDSRRAQDFVQWLMNT-OH), the Potency in the assay filed under Rattus norvegicus [1] came out at 4%. For the same molecule, the Plasma glucose in the assay listed under Rattus norvegicus [4] stood at 186 mg 100ml-1; in the assay filed under Rattus norvegicus [5], 165 mg 100ml-1.
Take GLUCAGON: the Plasma glucose in the assay listed under Rattus norvegicus [6] was 186 mg 100ml-1 [middle of 4 runs]; in the assay listed under Rattus norvegicus [7] it was 213 mg 100ml-1 [middle of 5 runs]. Also, the Potency in the assay listed under Rattus norvegicus [1] and in the assay listed under Rattus norvegicus [8] was 100% each time.
`CSCC[C@H](NC(=O)[C@H](CC(C)C)NC(=O)[C@H](Cc1c[nH]c2ccccc12)NC(=O)[C@H](CCC(N)=O)NC(=O)[C@@H](NC(=O)[C@H](Cc1ccccc1)NC(=O)[C@H](CC(=O)O)NC(=O)[C@H](CCC(N)=O)NC(=O)[C@H](C)NC(=O)[C@H](CCCN=C(N)N)NC(=O)[C@H](CCCN=C(N)N)NC(=O)[C@H](CO)NC(=O)[C@H](CC(=O)O)NC(=O)[C@H](CC(C)C)NC(=O)[C@H](Cc1ccc(O)cc1)NC(=O)[C@H](CCCN=C(N)N)NC(=O)[C@H](CO)NC(=O)[C@H](Cc1ccc(O)cc1)NC(=O)[C@H](CC(=O)O)NC(=O)[C@H](CO)NC(=O)[C@@H](NC(=O)[C@H](Cc1ccccc1)NC(=O)[C@@H](NC(=O)[C@@H](C)NC(=O)[C@H](CCC(N)=O)NC(=O)[C@H](CO)NC(=O)[C@H](N)Cc1ccc(Cl)cc1)[C@@H](C)O)[C@@H](C)O)C(C)C)C(=O)N[C@@H](CC(N)=O)C(=O)N[C@H](C(=O)O)[C@@H](C)O` displayed a Potency in the assay filed under Rattus norvegicus [1] of 9%. In addition, the Plasma glucose in the assay filed under Rattus norvegicus [9] is 176 mg 100ml-1; in the assay filed under Rattus norvegicus [2] it was 158 mg 100ml-1.
`CSCC[C@H](NC(=O)[C@H](CC(C)C)NC(=O)[C@H](Cc1c[nH]c2ccccc12)NC(=O)[C@H](CCC(N)=O)NC(=O)[C@@H](NC(=O)[C@H](Cc1ccccc1)NC(=O)[C@H](CC(=O)O)NC(=O)[C@H](CCC(N)=O)NC(=O)[C@H](C)NC(=O)[C@H](CCCN=C(N)N)NC(=O)[C@H](CCCN=C(N)N)NC(=O)[C@H](CO)NC(=O)[C@H](CC(=O)O)NC(=O)[C@H](CC(C)C)NC(=O)[C@H](Cc1ccc(O)cc1)NC(=O)[C@H](CCCN=C(N)N)NC(=O)[C@H](CO)NC(=O)[C@H](Cc1ccc(O)cc1)NC(=O)[C@H](CC(=O)O)NC(=O)[C@H](CO)NC(=O)[C@@H](NC(=O)[C@H](Cc1ccccc1)NC(=O)[C@@H](NC(=O)[C@@H](C)NC(=O)[C@H](CCC(N)=O)NC(=O)[C@H](CO)NC(=O)[C@@H](N)Cc1c[nH]cn1)[C@@H](C)O)[C@@H](C)O)C(C)C)C(=O)N[C@@H](CC(N)=O)C(=O)N[C@H](C(=O)O)[C@@H](C)O` returned a Potency in the assay listed under Rattus norvegicus [1] of 44%. For the same molecule, the values for the Plasma glucose in the assay filed under Rattus norvegicus [2] and in the assay filed under Rattus norvegicus [3] were 198 mg 100ml-1 and 174 mg 100ml-1, respectively.

The values above are taken from ChEMBL document CHEMBL1122584 (1984).
